Results as given in ChEMBL document CHEMBL2407075, “Sulphonamido-quinoxalines: search for anticancer agent” (Eur J Med Chem, 2013).

Tests used:
Format in all cases: functional
UACC-62 [1] = experiment: Growth inhibition of human UACC62 cells assessed as cell growth at 10^-4 M after 48 hrs by sulforhodamine B assay; settings: UACC-62, 48 h, read-out: Activity
NCI-H322M [2] = experiment: Growth inhibition of human NCI-H322M cells assessed as cell growth at 10^-4 M after 48 hrs by sulforhodamine B assay; settings: read-out: Activity
HL-60(TB) = experiment: Growth inhibition of human HL-60(TB) cells assessed as cell growth at 10^-4 M after 48 hrs by sulforhodamine B assay; settings: HL-60, 48 h, read-out: Activity
Summary of the method: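 HL-60(TB) suspension cells were treated 48 h at 37 °C within the five-dose series (0.01–100 µM), fixed with 16% final TCA and SRB-stained, read at 515 nm. Percentage growth at each concentration = (Ti−Tz)/(C−Tz)×100, or (Ti−Tz)/Tz×100 when Ti<Tz, with time-zero (Tz) and untreated control (C) plates.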

[3] = Growth inhibition of human Hs 578T cells assessed as cell growth at 10^-5 M after 48 hrs by sulforhodamine B assay; settings: read-out: Activity
Summary of the method: (§1)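 Five-dose screen at NCI. Cells in RPMI 1640 with 5% FBS and 2 mM L-glutamine, seeded at 5000–40,000 cells/well and grown 24 h at 37 °C, 5% CO2 before dosing, with time-zero plates TCA-fixed. Drug diluted from DMSO stock to 0.01, 0.1, 1, 10 and 100 µM final, 48 h. Cells fixed with cold TCA (10% final), stained with 0.4% SRB and read at 515 nm. Percent growth from Tz, control and test absorbances; GI50, TGI and LC50 from dose-response curves.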

DU-145 = experiment: Growth inhibition of human DU145 cells assessed as cell growth at 10^-5 M after 48 hrs by sulforhodamine B assay; settings: DU-145, 48 h, read-out: Activity
Summary of the method: (§2)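 Five-dose NCI-60 run (0.01, 0.1, 1, 10 and 100 µM, as 10-fold dilutions from a DMSO stock made at 400× the top final level). Cells were grown in RPMI 1640 with 5% FBS and 2 mM glutamine and plated for 24 h. They were then exposed for 48 h at 37 °C and 5% CO2. TCA fixation was followed by SRB staining with A515 read-out. Percent growth was taken relative to time-zero and control plates.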

786-0 = experiment: Growth inhibition of human 786-0 cells assessed as cell growth at 10^-5 M after 48 hrs by sulforhodamine B assay; settings: 786-0, 48 h, read-out: Activity; summary of the method: as §2
[4] = Growth inhibition of human NCI-ADR-RES cells assessed as cell growth at 10^-5 M after 48 hrs by sulforhodamine B assay; settings: read-out: Activity
UACC-257 = experiment: Growth inhibition of human UACC257 cells assessed as cell growth at 10^-5 M after 48 hrs by sulforhodamine B assay; settings: UACC-257, 48 h, read-out: Activity
MDA-MB-435 = experiment: Growth inhibition of human MDA-MB-435 cells assessed as cell growth at 10^-5 M after 48 hrs by sulforhodamine B assay; settings: MDA-MB-435, 48 h, read-out: Activity
M14 = experiment: Growth inhibition of human M14 cells assessed as cell growth at 10^-5 M after 48 hrs by sulforhodamine B assay; settings: M14, 48 h, read-out: Activity
SR = experiment: Growth inhibition of human SR cells assessed as cell growth at 10^-5 M after 48 hrs by sulforhodamine B assay; settings: read-out: Activity
K562 [5] = experiment: Growth inhibition of human K562 cells assessed as cell growth at 10^-5 M after 48 hrs by sulforhodamine B assay; settings: K562, 48 h, read-out: Activity
SK-OV-3 [6] = experiment: Growth inhibition of human SKOV3 cells assessed as cell growth at 10^-6 M after 48 hrs by sulforhodamine B assay; settings: SK-OV-3, 48 h, read-out: Activity
OVCAR-5 = experiment: Growth inhibition of human OVCAR5 cells assessed as cell growth at 10^-6 M after 48 hrs by sulforhodamine B assay; settings: OVCAR-5, 48 h, read-out: Activity
NCI-H322M [7] = experiment: Growth inhibition of human NCI-H322M cells assessed as cell growth at 10^-6 M after 48 hrs by sulforhodamine B assay; settings: read-out: Activity
SNB-75 = experiment: Growth inhibition of human SNB75 cells assessed as cell growth at 10^-7 M after 48 hrs by sulforhodamine B assay; settings: SNB-75, 48 h, read-out: Activity
NCI-H460 = experiment: Growth inhibition of human NCI-H460 cells assessed as cell growth at 10^-7 M after 48 hrs by sulforhodamine B assay; settings: NCI-H460, 48 h, read-out: Activity
NCI-H23 = experiment: Growth inhibition of human NCI-H23 cells assessed as cell growth at 10^-7 M after 48 hrs by sulforhodamine B assay; settings: NCI-H23, 48 h, read-out: Activity
HOP-92 = experiment: Growth inhibition of human HOP92 cells assessed as cell growth at 10^-7 M after 48 hrs by sulforhodamine B assay; settings: HOP-92, 48 h, read-out: Activity; summary of the method: as §1
UACC-62 [8] = experiment: Growth inhibition of human UACC62 cells assessed as cell growth at 10^-8 M after 48 hrs by sulforhodamine B assay; settings: UACC-62, 48 h, read-out: Activity
K562 [9] = experiment: Growth inhibition of human K562 cells assessed as cell growth at 10^-8 M after 48 hrs by sulforhodamine B assay; settings: K562, 48 h, read-out: Activity
BT-549 = experiment: Growth inhibition of human BT549 cells after 48 hrs by sulforhodamine B assay; settings: BT-549, 48 h; for CC50: read-out: LC50 (the source's name)
Summary of the method: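 Adherent cells in RPMI 1640 with 5% FBS and 2 mM L-glutamine were plated at 5000–40,000 cells/well and grown 24 h. Five concentrations (0.01–100 µM, DMSO stock) were added for 48 h at 37 °C. Cells were fixed with cold TCA (10% final) and stained with SRB, read at 515 nm. GI50 came from log concentration–growth curves against time-zero and control plates.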

SK-OV-3 [10] = experiment: Growth inhibition of human SKOV3 cells after 48 hrs by sulforhodamine B assay; settings: SK-OV-3, 48 h; for CC50: read-out: LC50 (the source's name)
Summary of the method: (§3)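 Five-dose NCI 60 screen at 0.01, 0.1, 1, 10 and 100 µM, 48 h exposure after 24 h preincubation, in RPMI 1640 with 5% FBS and 2 mM glutamine. Fixed with TCA (10% final for adherent cells, 16% for suspension cells), stained with SRB, A515 read. Percent growth uses time-zero (Tz), control and treated plates. GI50, TGI and LC50 are read from the dose-response curves.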

OVCAR-8 = experiment: Growth inhibition of human OVCAR8 cells after 48 hrs by sulforhodamine B assay; settings: OVCAR-8, 48 h; for CC50: read-out: LC50 (the source's name); summary of the method: as §3
SK-MEL-2 [11] = experiment: Growth inhibition of human SK-MEL-2 cells assessed as cell growth at 10^-4 M after 48 hrs by sulforhodamine B assay; settings: SK-MEL-2, 48 h, read-out: Activity
SK-MEL-2 [12] = experiment: Growth inhibition of human SK-MEL-2 cells assessed as cell growth at 10^-5 M after 48 hrs by sulforhodamine B assay; settings: SK-MEL-2, 48 h, read-out: Activity

SMILES	growth at 100 µM (UACC-62 [1])	growth at 100 µM (NCI-H322M [2])	growth at 100 µM (HL-60(TB))	growth at 10 µM [3]	growth at 10 µM (DU-145)	growth at 10 µM (786-0)	growth at 10 µM [4]	growth at 10 µM (UACC-257)	growth at 10 µM (MDA-MB-435)	growth at 10 µM (M14)	growth at 10 µM (SR)	growth at 10 µM (K562 [5])	growth at 1 µM (SK-OV-3 [6])	growth at 1 µM (OVCAR-5)	growth at 1 µM (NCI-H322M [7])	growth at 0.1 µM (SNB-75)	growth at 0.1 µM (NCI-H460)	growth at 0.1 µM (NCI-H23)	growth at 0.1 µM (HOP-92)	growth at 0.01 µM (UACC-62 [8])	other results
O=S(=O)(Nc1ccccn1)c1ccc2nc(-c3ccccc3)c(-c3ccccc3)nc2c1	64%	65%	29%	-11%	31%	-30%	-1%	-25%	-25%	-42%	-42%	9%	98%	104%	108%	90%	106%	94%	92%	92%	growth at 0.01 µM (K562 [9]): 105%; GI50 (BT-549): 1.58 µM; CC50 (BT-549): > 100 µM; GI50 (SK-OV-3 [10]): 3.58 µM; TGI (SK-OV-3 [10]): > 100 µM; CC50 (SK-OV-3 [10]): > 100 µM; GI50 (OVCAR-8): 2.6 µM; TGI (OVCAR-8): > 100 µM; CC50 (OVCAR-8): > 100 µM
O=S(=O)(Nc1ccc(Cl)cc1)c1ccc2nc(-c3ccccc3)c(-c3ccccc3)nc2c1	62%	88%	45%	3%	26%	-45%	14%	-24%	-25%	-27%	-48%	11%	105%	90%	98%	68%	105%	92%	92%	95%	growth at 100 µM (SK-MEL-2 [11]): 69%; growth at 10 µM (SK-MEL-2 [12]): -56%; growth at 0.01 µM (K562 [9]): 98%; CC50 (BT-549): > 100 µM; TGI (SK-OV-3 [10]): > 100 µM; CC50 (SK-OV-3 [10]): > 100 µM; TGI (OVCAR-8): > 100 µM; CC50 (OVCAR-8): > 100 µM
